Measured values published in ChEMBL document CHEMBL1926612, “Solid-phase synthesis of 2'-hydroxychalcones. Effects on cell growth inhibition, cell cycle and apoptosis of human tumor cell lines” (2012).
Calls of active or inactive are those of the source. The rule behind the calls is not given here.

Experiments:
Type in all cases: functional
[1] = tested on: MCF7; experiment: Growth inhibition of human MCF7 cells after 48 hrs by SRB assay; settings: MCF7, 48 h
Summary of the method: (§1)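 Cells seeded to stay in exponential growth (MCF-7 and NCI-H460 5.0 × 10³ cells/well, A375-C5 7.5 × 10³ cells/well) and left to adhere overnight. Then 48 h exposure to five serial dilutions (1:2 or 1:3) from DMSO stocks diluted in medium; DMSO vehicle control maximum 0.25%. TCA fixation, SRB staining, Tris solubilisation, absorbance at 492 nm. GI50 taken from dose–response curves as 50% inhibition of net growth. Mean ± SEM of ≥3 independent experiments, in duplicate.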

[2] = Growth inhibition of human A375-C5 cells after 48 hrs by SRB assay; settings: A375-C5, 48 h; summary of the method: as §1
[3] = tested on: NCI-H460; experiment: Growth inhibition of human NCI-H460 cells after 48 hrs by SRB assay; settings: NCI-H460, 48 h; summary of the method: as §1
[4] = tested on: MCF7; experiment: Induction of apoptosis in human MCF7 cells at 7.8 uM by annexinV-propidium iodide staining-based flow cytometric analysis (reference value: 11.1%)
Summary of the method: (§2)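 MCF-7 handled as for the cell-cycle study: 48 h exposure at the stated concentration, with untreated cells and a highest-level DMSO control. Harvested cells stained with annexin V-FITC/PI per kit instructions. Flow cytometry with ≥20,000 events per sample; apoptosis given as % of total cells. Mean ± SEM of three experiments (DMSO control two); unpaired t-test against untreated cells.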

[5] = tested on: MCF7; experiment: Cell cycle arrest in human MCF7 cells assessed as accumulation at sub-G1 phase at 7.8 uM after 48 hrs by propidium iodide staining-based flow cytometric analysis
Summary of the method: (§3)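 MCF-7 plated in 6-well plates (5.0 × 10³ cells/well) and held 24 h at 37 °C. Exponentially growing cells then exposed 48 h at the single concentration stated. Untreated and highest-level DMSO controls included. Fixation in 70% ethanol at 4 °C for ≥12 h, then PBS with 0.1 mg/mL RNase A and 5 µg/mL PI. DNA content by flow cytometry, ≥20,000 events; sub-G1 fraction scored after debris exclusion. Mean ± SEM of three experiments; unpaired t-test versus untreated cells.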

[6] = tested on: MCF7; experiment: Cell cycle arrest in human MCF7 cells assessed as accumulation at sub-G1 phase at 7.3 uM after 48 hrs by propidium iodide staining-based flow cytometric analysis relative to control; summary of the method: as §3
[7] = tested on: MCF7; experiment: Induction of apoptosis in human MCF7 cells at 7.3 uM by annexinV-propidium iodide staining-based flow cytometric analysis (reference value: 11.1%); summary of the method: as §2
[8] = tested on: MCF7; experiment: Cell cycle arrest in human MCF7 cells assessed as accumulation at sub-G1 phase at 8 uM after 48 hrs by propidium iodide staining-based flow cytometric analysis; summary of the method: as §3
[9] = tested on: MCF7; experiment: Induction of apoptosis in human MCF7 cells at 8 uM by annexinV-propidium iodide staining-based flow cytometric analysis (reference value: 11.1%); summary of the method: as §2
[10] = tested on: MCF7; experiment: Induction of apoptosis in human MCF7 cells at 7.1 uM by annexinV-propidium iodide staining-based flow cytometric analysis (reference value: 11.1%); summary of the method: as §2
[11] = tested on: MCF7; experiment: Induction of apoptosis in human MCF7 cells at 9.1 uM by annexinV-propidium iodide staining-based flow cytometric analysis (reference value: 11.1%); summary of the method: as §2
[12] = tested on: MCF7; experiment: Induction of apoptosis in human MCF7 cells at 10.5 uM by annexinV-propidium iodide staining-based flow cytometric analysis (reference value: 11.1%); summary of the method: as §2
[13] = tested on: MCF7; experiment: Induction of apoptosis in human MCF7 cells at 4.1 uM by annexinV-propidium iodide staining-based flow cytometric analysis (reference value: 11.1%); summary of the method: as §2

Row | Compound | GI50 [1] [µM] | GI50 [3] [µM] | GI50 [2] [µM] | further results
1 | COc1ccc(C2CC(=O)c3ccc(O)c(C)c3O2)c(OC)c1 (stereo unspecified) | 12.5 | > 150 | > 150 | 
2 | Cc1c(O)ccc(C(=O)/C=C/c2ccc(C(F)(F)F)cc2)c1O | 19.3 | 20.3 | 24.7 | 
3 | Cc1c(O)ccc(C(=O)/C=C/c2ccc(Cl)cc2)c1O | 34.5 | 43 | 41.6 | 
4 | COCOc1ccc(/C=C/C(=O)c2ccc(O)c(C)c2O)c(OCOC)c1 | 32.7 | > 150 | > 150 | 
5 | CCCc1c(O)ccc(C(=O)/C=C/c2ccc(OCOC)cc2OCOC)c1O | 18.2 | 24.3 | 35 | 
6 | CCCc1c(O)ccc2c1OC(c1cc(OC)c(OC)cc1OC)CC2=O (stereo unspecified) | 18.8 | 47 | 32 | 
7 | COc1ccc(/C=C/C(=O)c2ccc(O)cc2O)c(OC)c1 | 19.5 | 37 | 30.3 | 
8 | CCCc1c(O)ccc(C(=O)/C=C/c2cc(OC)c(OC)cc2OC)c1O | 9.1 | 24.5 | 23 | Activity [11]: 13.3%
9 | Cc1c(O)ccc(C(=O)/C=C/c2ccc(Cl)cc2Cl)c1O | 10.5 | 22.5 | 21.4 | Activity [12]: 16.6%
10 | COc1cc(OC)c(OC)cc1/C=C/C(=O)c1ccc(O)cc1O | 31.8 | 60 | 34.8 | 
11 | CCCc1c(O)ccc(C(=O)/C=C/c2ccc(OC)cc2)c1O | 13.3 | 24.7 | 46.3 | 

The next molecules have a lower GI50 [1] than those just listed; values first:

Row | GI50 [1] [µM] | GI50 [3] [µM] | Compound | GI50 [2] [µM] | further results
12 | 7.8 | 8.2 | COc1cc(/C=C/C(=O)c2ccc(O)cc2O)cc(OC)c1OC | 8.1 | Activity [4]: 20%; Activity [5]: Active
13 | 7.3 | 15.3 | O=C(/C=C/c1ccc(F)cc1)c1ccc(O)cc1O | 14.1 | Activity [6]: 11%; Activity [7]: 23.9%
14 | 0.0688 | 0.086 | COc1cccc2c1C(=O)c1c(O)c3c(c(O)c1C2=O)C[C@@](O)(C(=O)CO)C[C@@H]3O[C@H]1C[C@H](N)[C@H](O)[C@H](C)O1 [DOXORUBICIN] | 0.0915 | 
15 | 8 | 10.5 | O=C(/C=C/c1ccc(OCc2ccccc2)cc1)c1ccc(O)cc1O | 9 | Activity [8]: Active; Activity [9]: 15.4%
16 | 7.1 | 12.5 | CCCc1c(O)ccc(C(=O)/C=C/c2ccccc2Cl)c1O | 14.2 | Activity [10]: 14.8%
17 | 4.1 | 8.3 | CCCc1c(O)ccc(C(=O)/C=C/c2cc(OC)c(OC)c(OC)c2)c1O | 8.2 | Activity [13]: 14%
